Active and inactive are the calls of the source. The rule behind the calls is not given here. A value given as a limit tells only on which side of the number the result lay.

Data set [1] has as its system RAW264.7. Description: Cytotoxicity against mouse RAW264.7 cells at 50 uM incubated for 24 hrs in presence of LPS by MTT assay. It is filed as cell-based. To be noted: raw264.7, 24 h. In a few lines: (§1)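 RAW264.7 viability by MTT colorimetric assay after 24 h with compounds at 50 μM, with or without LPS (1 μg/mL).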
The test system of data set [2] is RAW264.7. Description: Antiinflammatory activity in mouse RAW264.7 cells assessed as reduction of LPS-induced IkappaBalpha degradation at 30 uM pre-treated for 30 mins before LPS challenge and measured after 15 mins by immunoblot. It is filed as functional, cell-based. The gist of the method: (§2)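 30 min pretreatment of RAW264.7 cells with compound, then LPS (1 μg/mL). Lysis in ice-cold Tris-HCl pH 7.5/NP-40 buffer with protease/phosphatase inhibitors. SDS-PAGE, PVDF transfer, skim-milk block, anti-IκB-α antibody, HRP secondary, ECL detection.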
A general note: A western blot detects proteins with antibodies after separation by electrophoresis.

Data set [3] has as its system RAW264.7. Put plainly: Antiinflammatory activity in mouse RAW264.7 cells assessed as reduction of LPS-induced iNOS protein expression pre-treated for 30 mins before LPS challenge for 18 hrs by immunoblot. The class given is functional, cell-based. The gist of the method: (§3)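 Cells pretreated 30 min with compound (0−10 μM), then LPS 1 μg/mL for 18 h. Total lysates in ice-cold Tris-HCl pH 7.5/NP-40 buffer; 50 μg protein per lane by SDS-PAGE, PVDF, skim-milk block, anti-iNOS and anti-α-tubulin antibodies, HRP secondary, ECL. iNOS densitometry normalized to α-tubulin.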

Data set [4] has as its system RAW264.7. Description: Antiinflammatory activity in mouse RAW264.7 cells assessed as inhibition of LPS-induced nitric oxide generation incubated for 24 hrs. It is filed as functional, cell-based. Particulars: RAW264.7, 24 h. In a few lines:
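Nitrite in supernatant reacted with Griess reagent (sulfanilamide/phosphoric acid plus naphthylethylenediamine), A540 read, calibrated against NaNO2 standard. IC50 versus vehicle control, mean ± SD of three experiments; celastrol positive control.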

Data set [5] has as its system RAW264.7. Put plainly: Cytotoxicity against mouse RAW264.7 cells at 50 uM incubated for 24 hrs in absence of LPS by MTT assay. It is filed as cell-based. To be noted: raw264.7, 24 h. The gist of the method:
as §1

Data set [6] in a line: Antioxidant activity assessed as nitric oxide free radical scavenging activity by UV-visible spectroscopy. It is filed as functional. In a few lines: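 Compounds in DMSO, made up with MeOH, mixed with 10 mM sodium nitroprusside in PBS; room temperature 150 min. Scavenging % = (control − sample)/control × 100, MeOH blank as control; ascorbic acid standard. IC50, mean ± SD of three experiments.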

Data set [7] concerns RAW264.7. Put plainly: Antiinflammatory activity in mouse RAW264.7 cells assessed as reduction of LPS-induced IkappaBalpha resynthesis at 30 uM pre-treated for 30 mins before LPS challenge by immunoblot. The class given is functional, cell-based. In a few lines:
as §2

Data set [8] concerns RAW264.7. Put plainly: Antiinflammatory activity in mouse RAW264.7 cells assessed as inhibition of LPS-induced TNFalpha production incubated for 24 hrs by ELISA. To be noted: RAW264.7, 24 h. It is filed as functional, cell-based. The gist of the method:
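RAW264.7 cells (1 × 10^5 cells/well) stimulated with 1 μg/mL LPS for 24 h with test compounds; TNF-α in culture supernatant quantified by ELISA. IC50 relative to vehicle control; mean ± SD of three repeated experiments. Celastrol positive control.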

Data set [9] has as its system RAW264.7. Description: Effect on alpha-tubulin protein expression in mouse RAW264.7 cells up to 10 uM pre-treated for 30 mins before LPS challenge for 18 hrs by immunoblot. The class given is functional, cell-based. In a few lines: as §3
In data set [10] the test system is RAW264.7. Put plainly: Antiinflammatory activity in mouse RAW264.7 cells assessed as reduction of LPS-induced IkappaBalpha degradation at 30 uM pre-treated for 30 mins before LPS challenge and measured after 10 mins by immunoblot. The class given is functional, cell-based. The gist of the method: as §2
For data set [11], the system named is RAW264.7. Description: Antiinflammatory activity in mouse RAW264.7 cells assessed as reduction of LPS-induced IkappaBalpha degradation at 30 uM pre-treated for 30 mins before LPS challenge and measured after 5 mins by immunoblot. The class given is functional, cell-based. In a few lines: as §2

The IC50 is the concentration that gives 50% inhibition. As to `COc1cc(O)c2c(=O)c(OC)c(-c3ccc(O)c(O)c3)oc2c1`, the values for the Activity entry in data set [1], in [3] and in data set [5] were “Non-toxic”, “Dose-dependent effect” and “Non-toxic”, respectively. In addition, the outcome in data set [2], in data set [7] and in data set [10] was Active. Further, the IC50 stood at 3.5 µM in [4], 103 µM in [6] and 5.8 µM in data set [8]. Also, the result in [9] was inactive.

For `O=C1c2ccc(O)cc2OC[C@@H]1Cc1ccc(O)c(O)c1`, the Activity result in data set [1] and in data set [5] was “Non-toxic” in each case. Further, the concentration for half-maximal inhibition (IC50) worked out at 42.4 µM in [4] and 65.3 µM in data set [6].

For the molecule `O=C1c2ccc(O)cc2OC[C@]1(O)Cc1ccc(O)cc1`, the Activity result in data set [1] and in data set [5] was “Non-toxic” each time. For the same molecule, the IC50 was above 50 µM in data set [4] and 117 µM in data set [6].

Regarding `COc1ccc(-c2oc3cc(O)cc(O)c3c(=O)c2O)cc1OC`, the Activity result in [1] and in [5] was “Non-toxic” in each case. Besides, the IC50 in data set [4] came to 35 µM; in data set [6], 85.3 µM.

As for `O=C1C=C[C@]23CC(COC2=C1)Cc1cc(O)c(O)cc13`, the Activity result in [1] and in data set [5] was “Non-toxic” each time. In addition, the results for the half-inhibitory concentration (IC50) in [4] and in [6] were above 50 µM and 157 µM, respectively.

Consider `O=C1/C(=C/c2ccc(O)cc2)COc2cc(O)ccc21`, for which the Activity result in data set [1] and in data set [5] was “Non-toxic” throughout. In addition, the results for the IC50 in data set [4] and in data set [6] were above 50 µM and 95.5 µM, respectively.

For the molecule `O=C1O[C@H]([C@@H](O)CO)C(O)=C1O` [ASCORBIC ACID], in [6], the IC50 amounted to 0.71 µM.

Consider `COc1cc(C[C@@]2(O)COc3cc(O)ccc3C2=O)ccc1O` [CAESALPINIAPHENOL A], for which the Activity entry in data set [1] and in data set [5] was “Non-toxic” each time. Moreover, the figures for the IC50 in data set [4] and in [6] were above 50 µM and 103 µM, respectively.

On to `O=C1OCC=C1C[C@@]1(O)COc2cc(O)ccc2C1=O` [CAESALPINIAPHENOL B], for which the Activity entry in data set [1] and in [5] was “Non-toxic” each time. The concentration for half-maximal inhibition (IC50) was above 50 µM in data set [4] and 95.6 µM in data set [6].

Turning to `O=C1COc2cc(O)ccc2-c2cc(O)c(O)cc21` [CAESALPINIAPHENOL C], the Activity entry in [1] and in [5] was “Non-toxic” each time. Besides, the figures for the IC50 in [4] and in [6] were above 50 µM and 86.2 µM, respectively.

`O=Cc1ccc(O)cc1O[C@H](O)c1ccc(O)c(O)c1` [CAESALPINIAPHENOL D]: the Activity entry was “Non-toxic” in [1], “Dose-dependent effect” in data set [3] and “Non-toxic” in data set [5]. For the same molecule, the IC50 in [4] was 12.2 µM; in data set [6], 113 µM; in data set [8] it was above 50 µM. Further, in [9], the outcome was inactive.

As to `CC1=C(O)C(=O)C=C2C1=CC=C1[C@@]2(C)CC[C@@]2(C)[C@@H]3C[C@](C)(C(=O)O)CC[C@]3(C)CC[C@]12C` [CELASTROL], the IC50 in data set [8] worked out at 0.8 µM.

Regarding `O=C1/C(=C/c2ccc(O)c(O)c2)COc2cc(O)ccc21` [SAPPANONE A], the Activity result in [1] is “Non-toxic”; in data set [3], “Dose-dependent effect”; in [5], “Non-toxic”. Further, the result in data set [2], in data set [7] and in data set [11] was Active. Further, the IC50 in data set [4] is 5.7 µM; in data set [6], 96.6 µM; in [8] it was 8.3 µM. In data set [9], the outcome was inactive.

For the origin of these results see ChEMBL document CHEMBL2203194, “Phenolic compounds from Caesalpinia sappan heartwood and their anti-inflammatory activity” (J Nat Prod, 2012).
